Data taken from ChEMBL document CHEMBL1139312, “Synthesis and SAR of 6-chloro-4-fluoroalkylamino-2-heteroaryl-5-(substituted)phenylpyrimidines as anti-cancer agents” (Bioorg Med Chem, 2009).
In brackets after ≈: the same amount, converted by molar mass. Activity calls are given as the source filed them. No cut-off for these calls is given here.

What was measured:
[1] = tested on: COLO 205; assay: Antiproliferative activity against human COLO205 cells after 24 hrs by MTS assay; format: functional, cell-based
[2] = Induction of tubulin polymerization
[3] = tested on: KB; assay: Antiproliferative activity against human KB cells after 3 days by SRB assay; format: functional, cell-based; details: 72 h
[4] = Antiproliferative activity against human KB 8.5 cells after 3 days by SRB assay; format: functional, cell-based; details: 72 h
[5] = Antiproliferative activity against human KBV1 cells after 3 days by SRB assay; format: functional, cell-based; details: KB-V1, 72 h
[6] = tested on: KB; assay: Ratio of IC50 for human KB 8.5 cells to IC50 for human KB cells; format: functional
Method in brief: (§1)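 Resistance ratio: IC50 in KB 8.5 or KB V1 cells divided by IC50 in parental KB cells, each IC50 from 10-concentration duplicate dose–response curves; ratio near 1 means no resistance.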

[7] = Ratio of IC50 for human KBV1 cells to IC50 for human KB cells; format: functional; method in brief: as §1
[8] = Aqueous solubility at pH 7.4 by shake flask method; format: physicochemical
[9] = Metabolic stability in female nude mouse liver microsomes at 1 uM after 30 mins; format: ADME, Microsome
Method in brief: (§2)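 Liver microsomes (1 mg/mL) from each species and sex were incubated with compound for 30 min at 37 °C in the presence of NADPH. Read-out was metabolic half-life (t1/2).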

[10] = Metabolic stability in male Sprague-Dawley rat liver microsomes at 1 uM after 30 mins; format: ADME, Microsome; method in brief: as §2
[11] = Metabolic stability in female Sprague-Dawley rat liver microsomes at 1 uM after 30 mins; format: ADME, Microsome; method in brief: as §2
[12] = Metabolic stability in male Beagle dog liver microsomes at 1 uM after 30 mins; format: ADME, Canis lupus familiaris, Microsome; method in brief: as §2
[13] = Metabolic stability in male cynomolgus monkey liver microsomes at 1 uM after 30 mins; format: ADME, Macaca fascicularis, Microsome; method in brief: as §2
[14] = Metabolic stability in male human liver microsomes at 1 uM after 30 mins; format: ADME, Microsome; method in brief: as §2
[15] = Volume of distribution in rat; format: ADME, organism-based; details: in vivo
Method in brief: (§3)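 Rat pharmacokinetic parameters were derived by non-compartmental, model-independent analysis.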

[16] = Clearance in rat; format: ADME, organism-based; details: in vivo; method in brief: as §3
[17] = Half life in rat; format: ADME, organism-based; details: in vivo; method in brief: as §3
[18] = Bioavailability in rat; format: ADME, organism-based; details: in vivo; method in brief: as §3
[19] = tested on: NCI-H460; assay: Antitumor activity against human H460 cells xenografted in Foxn1nu mouse assessed as reduction in tumor growth at 2.5 to 10 mg/kg, po; format: functional, organism-based
Method in brief: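 Female NU/NU-Foxn1nu mice were injected s.c. in the flank with 1 × 10⁶ H460 cells per animal and staged (randomized) when tumors reached about 100 mg. Compound was given by oral gavage in Klucel on days 0 and 7 after staging. Controls received vehicle only, i.v. Nine animals per group; tumor mass was followed over days.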

[20] = tested on: LOX; assay: Antitumor activity against human LOX cells xenografted in Foxn1nu mouse assessed as reduction in tumor growth at 1 to 6 mg/kg, iv; format: functional, organism-based
Method in brief: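 LOX melanoma cells (2 × 10⁶ per animal) were implanted s.c. in the flank of female NU/NU-Foxn1nu mice, which were staged at about 100 mg tumor mass. Compound was dosed i.v. in 0.9% saline on days 1, 5 and 9 after staging, with a vehicle-only i.v. control. Five mice per group. Relative tumor growth = mean tumor mass on day d / group mean on day 0.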

Fc1cc(F)c(-c2c(Cl)nc(-n3cccn3)nc2NCC(F)(F)F)c(F)c1
IC50 ([1]; Homo sapiens, COLO 205, 24 h): 0.053 µM

CNCCCOc1cc(F)c(-c2c(Cl)nc(-n3cccn3)nc2N[C@@H](C)C(F)(F)F)c(F)c1 [listing 1 of 3 here]
IC50 ([1]; Homo sapiens, COLO 205, 24 h): 0.0024 µM

Fc1cc(F)c(-c2c(Cl)nc(-c3ccc4ccccc4n3)nc2NCC(F)(F)F)c(F)c1
IC50 ([1]; Homo sapiens, COLO 205, 24 h): 0.25 µM

CN(C)CCCOc1cc(F)c(-c2c(Cl)nc(-c3cnccn3)nc2NCC(F)(F)F)c(F)c1 [listing 1 of 2 here]
IC50 ([1]; Homo sapiens, COLO 205, 24 h): 0.018 µM

Fc1cc(F)c(-c2c(Cl)nc(-c3ccccn3)nc2NCC(F)(F)F)c(F)c1
IC50 ([1]; Homo sapiens, COLO 205, 24 h): 0.039 µM

Fc1cc(F)c(-c2c(Cl)nc(-c3ccncc3)nc2NCC(F)(F)F)c(F)c1
IC50 ([1]; Homo sapiens, COLO 205, 24 h): > 5 µM

Fc1cc(F)c(-c2c(Cl)nc(-c3ccco3)nc2NCC(F)(F)F)c(F)c1
IC50 ([1]; Homo sapiens, COLO 205, 24 h): 0.232 µM

CNCCCOc1cc(F)c(-c2c(Cl)nc(-n3cccn3)nc2N[C@@H](C)C(F)(F)F)c(F)c1 [listing 2 of 3 here]
Activity [2]: Active

CN(C)CCCOc1cc(F)c(-c2c(Cl)nc(-n3ccnc3)nc2NCC(F)(F)F)c(F)c1
IC50 ([1]; Homo sapiens, COLO 205, 24 h): 0.682 µM

CNCCCOc1cc(F)c(-c2c(Cl)nc(-c3cnccn3)nc2N[C@@H](C)C(F)(F)F)c(F)c1 [listing 1 of 3 here]
IC50 ([1]; colo 205): 0.0069 µM | IC50 [3]: 0.007 µM | IC50 [4]: 0.024 µM | IC50 [5]: 0.405 µM | Ratio IC50 [6]: 3.4 | Ratio IC50 [7]: 58 | solubility thermodynamic [8]: 0.54 mg/mL (≈ 1070 µM) | half-life at 1 µM [9]: > 1 h | half-life at 1 µM [10]: > 1 h | half-life at 1 µM [11]: > 1 h | half-life at 1 µM [12]: > 1 h | half-life at 1 µM [13]: > 1 h | half-life at 1 µM [14]: > 1 h | Vd [15]: 14 L/kg | clearance [16]: 1.26 L/h/kg | half-life [17]: 8.6 h | bioavailability [18]: 100%

Fc1cc(F)c(-c2c(Cl)nc(-n3ccnc3)nc2NCC(F)(F)F)c(F)c1
IC50 ([1]; Homo sapiens, COLO 205, 24 h): 3.03 µM

CN(C)CCCCOc1cc(F)c(-c2c(Cl)nc(-c3cnccn3)nc2NCC(F)(F)F)c(F)c1
IC50 ([1]; Homo sapiens, COLO 205, 24 h): 0.032 µM

Fc1cc(F)c(-c2c(Cl)nc(-c3nccc4ccccc34)nc2NCC(F)(F)F)c(F)c1
IC50 ([1]; Homo sapiens, COLO 205, 24 h): 4.68 µM

CNCCCOc1cc(F)c(-c2c(Cl)nc(-c3ccccn3)nc2N[C@@H](C)C(F)(F)F)c(F)c1 [listing 1 of 3 here]
Activity [2]: Active

Fc1cc(F)c(-c2c(Cl)nc(-c3cc4ccccc4cn3)nc2NCC(F)(F)F)c(F)c1
IC50 ([1]; Homo sapiens, COLO 205, 24 h): 0.119 µM

CN(C)CCOc1cc(F)c(-c2c(Cl)nc(-c3cnccn3)nc2NCC(F)(F)F)c(F)c1
IC50 ([1]; Homo sapiens, COLO 205, 24 h): 0.128 µM

CN(C)CCCOc1cc(F)c(-c2c(Cl)nc(-c3ncccn3)nc2NCC(F)(F)F)c(F)c1
IC50 ([1]; Homo sapiens, COLO 205, 24 h): 0.049 µM

Fc1cc(F)c(-c2c(Cl)nc(-c3ncccn3)nc2NCC(F)(F)F)c(F)c1
IC50 ([1]; Homo sapiens, COLO 205, 24 h): 0.265 µM

CNCCCOc1cc(F)c(-c2c(Cl)nc(-c3cnccn3)nc2N[C@@H](C)C(F)(F)F)c(F)c1 [listing 2 of 3 here]
Activity [19]: Active | Activity [20]: Active | Activity [2]: Active

CNCCCOc1cc(F)c(-c2c(Cl)nc(-n3cccn3)nc2N[C@@H](C)C(F)(F)F)c(F)c1 [listing 3 of 3 here]
IC50 [3]: 0.0024 µM | IC50 [4]: 0.032 µM | IC50 [5]: 0.569 µM | Ratio IC50 [6]: 13 | Ratio IC50 [7]: 237

CNCCCOc1cc(F)c(-c2c(Cl)nc(-c3ccccn3)nc2N[C@@H](C)C(F)(F)F)c(F)c1 [listing 2 of 3 here]
IC50 ([1]; Homo sapiens, COLO 205, 24 h): 0.0052 µM

CNCCCOc1cc(F)c(-c2c(Cl)nc(-c3ccccn3)nc2N[C@@H](C)C(F)(F)F)c(F)c1 [listing 3 of 3 here]
IC50 [3]: 0.0062 µM | IC50 [4]: 0.021 µM | IC50 [5]: 0.423 µM | Ratio IC50 [7]: 68

CC(=O)O[C@H]1C(=O)[C@@]2(C)[C@H]([C@H](OC(=O)c3ccccc3)[C@]3(O)C[C@H](OC(=O)[C@H](O)[C@@H](NC(=O)c4ccccc4)c4ccccc4)C(C)=C1C3(C)C)[C@]1(OC(C)=O)CO[C@@H]1C[C@@H]2O [PACLITAXEL]
IC50 ([1]; Homo sapiens, COLO 205, 24 h): 0.0033 µM | IC50 [5]: 2.01 µM

Fc1cc(F)c(-c2c(Cl)nc(-c3cccs3)nc2NCC(F)(F)F)c(F)c1
IC50 ([1]; Homo sapiens, COLO 205, 24 h): 3.46 µM

CNCCCOc1cc(F)c(-c2c(Cl)nc(-c3cnccn3)nc2N[C@@H](C)C(F)(F)F)c(F)c1 [listing 3 of 3 here]
IC50 ([1]; Homo sapiens, COLO 205, 24 h): 0.0089 µM

Fc1cc(F)c(-c2c(Cl)nc(-c3cnccn3)nc2NCC(F)(F)F)c(F)c1
IC50 ([1]; Homo sapiens, COLO 205, 24 h): 0.084 µM

C[C@H](Nc1nc(-c2ccccn2)nc(Cl)c1-c1c(F)cc(F)cc1F)C(F)(F)F
IC50 ([1]; Homo sapiens, COLO 205, 24 h): 0.029 µM

C[C@H](Nc1nc(-n2cccn2)nc(Cl)c1-c1c(F)cc(F)cc1F)C(F)(F)F
IC50 ([1]; Homo sapiens, COLO 205, 24 h): 0.019 µM

C[C@H](Nc1nc(-c2cnccn2)nc(Cl)c1-c1c(F)cc(F)cc1F)C(F)(F)F
IC50 ([1]; Homo sapiens, COLO 205, 24 h): 0.051 µM

CN(C)CCCOc1cc(F)c(-c2c(Cl)nc(-c3cnccn3)nc2NCC(F)(F)F)c(F)c1 [listing 2 of 2 here]
IC50 ([1]; colo 205): 0.022 µM | IC50 [3]: 0.02 µM | IC50 [4]: 0.024 µM | IC50 [5]: 0.099 µM | Ratio IC50 [6]: 1.2 | Ratio IC50 [7]: 5

Cn1ccnc1-c1nc(Cl)c(-c2c(F)cc(F)cc2F)c(NCC(F)(F)F)n1
IC50 ([1]; Homo sapiens, COLO 205, 24 h): 0.077 µM

Fc1cc(F)c(-c2c(Cl)nc(-c3cccnc3)nc2NCC(F)(F)F)c(F)c1
IC50 ([1]; Homo sapiens, COLO 205, 24 h): 3.93 µM

CC[C@]1(O)C[C@H]2CN(CCc3c([nH]c4ccccc34)[C@@](C(=O)OC)(c3cc4c(cc3OC)N(C=O)[C@H]3[C@@](O)(C(=O)OC)[C@H](OC(C)=O)[C@]5(CC)C=CCN6CC[C@]43[C@@H]65)C2)C1 [VINCRISTINE]
IC50 ([1]; Homo sapiens, COLO 205, 24 h): 0.0026 µM | IC50 [3]: 0.0022 µM | IC50 [4]: 0.058 µM | IC50 [5]: 2.04 µM | Ratio IC50 [7]: 925
